How the values were obtained:
[1] = molecular target: T1, full length Cal1 (full length porcine calpain) (Sus scrofa, UniProt P35750); assay: Calpain inhibition kinetics, Suc-LLVY-AMC progress curves; assay type: biochemical; settings: for Calpain1 ki: inhibition rate constant; for Calpain1 ki / Calpain1 ki/Ki: full length Cal1; for Calpain1 rel (ki/Ki calculated relative to E-64): E-64 = 1; for Relative selectivity for inhibition of Cal1 over papain (in words): assessed using ki/Ki; for Calpain1 ki/Ki: mean ± S.D. of triplicate; for 10^2 × ki/Ki Cal1 / ki/Ki papain: selectivity ratio Cal1 over papain
T1 sequence (P35750 1-714): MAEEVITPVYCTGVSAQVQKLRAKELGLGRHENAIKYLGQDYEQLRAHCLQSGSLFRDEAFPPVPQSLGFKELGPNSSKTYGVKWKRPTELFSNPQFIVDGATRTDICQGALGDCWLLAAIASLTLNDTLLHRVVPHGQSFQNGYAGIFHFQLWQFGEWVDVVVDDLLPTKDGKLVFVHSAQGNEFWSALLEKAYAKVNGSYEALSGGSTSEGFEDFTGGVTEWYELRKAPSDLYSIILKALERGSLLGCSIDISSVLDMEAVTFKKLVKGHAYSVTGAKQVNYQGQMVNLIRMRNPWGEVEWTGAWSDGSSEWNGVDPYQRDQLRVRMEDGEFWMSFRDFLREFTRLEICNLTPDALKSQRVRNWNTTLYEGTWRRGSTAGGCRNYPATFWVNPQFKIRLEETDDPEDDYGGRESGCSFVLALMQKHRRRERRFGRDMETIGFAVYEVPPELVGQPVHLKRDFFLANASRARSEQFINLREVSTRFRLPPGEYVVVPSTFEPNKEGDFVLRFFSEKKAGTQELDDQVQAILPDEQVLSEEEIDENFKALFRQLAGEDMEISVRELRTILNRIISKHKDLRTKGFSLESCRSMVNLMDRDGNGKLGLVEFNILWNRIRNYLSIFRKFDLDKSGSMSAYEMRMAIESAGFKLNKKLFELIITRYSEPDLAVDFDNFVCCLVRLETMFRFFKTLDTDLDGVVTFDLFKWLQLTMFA
T1 sequence (P04574 1-266 partner): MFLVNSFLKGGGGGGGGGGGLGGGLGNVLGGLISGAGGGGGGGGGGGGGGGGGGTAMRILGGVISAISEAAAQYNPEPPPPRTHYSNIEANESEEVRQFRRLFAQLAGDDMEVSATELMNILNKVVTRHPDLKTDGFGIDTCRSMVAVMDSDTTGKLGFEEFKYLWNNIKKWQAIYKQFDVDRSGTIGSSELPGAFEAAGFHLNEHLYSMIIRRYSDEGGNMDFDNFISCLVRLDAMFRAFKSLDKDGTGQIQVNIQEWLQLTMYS

papain = molecular target: T2, papain (Carica papaya, UniProt P00784); assay: Papain inhibition kinetics, Suc-LLVY-AMC progress curves; assay type: biochemical; settings: for Papain ki: inhibition rate constant; for Papain rel (ki/Ki calculated relative to E-64): E-64 = 1; for Papain ki/Ki: mean ± S.D. of triplicate
T2 sequence (P00784 134-345): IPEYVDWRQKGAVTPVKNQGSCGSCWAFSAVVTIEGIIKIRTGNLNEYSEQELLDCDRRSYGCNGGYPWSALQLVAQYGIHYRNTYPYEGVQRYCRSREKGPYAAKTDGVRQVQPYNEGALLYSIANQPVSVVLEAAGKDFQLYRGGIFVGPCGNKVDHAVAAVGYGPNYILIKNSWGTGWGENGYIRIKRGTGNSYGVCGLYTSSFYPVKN
Outline: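 Papain (236 pM) in 100 mM NaCl, 50 mM HEPES pH 7.6, 1 mM TCEP with 30 µM Suc-LLVY-AMC and inhibitor at 0.5–50 µM, 30 °C. Organic solvent (acetonitrile/DMSO 1:1) stayed below 2%. AMC release was followed over time at Ex/Em 346/444 nm. Constants came from varied enzyme and inhibitor concentrations, and selectivity from ki/Ki with E-64 as 1.0. Triplicates.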

[2] = molecular target: recombinant rat Cal1cat (Cal1 catalytic domain) active site Cys (Rattus norvegicus, UniProt P97571); assay: LC-MS/MS examination of inhibitor modified Cal1cat active site; assay type: binding; settings: co-incubation of Cal1cat (1 μM) with E-64 and 22a, both 5 μM
Outline: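 Recombinant rat Cal1cat from E. coli (1 μM), activated with CaCl2 (10 mM), co-incubated 20 min with both inhibitors at 5 μM each. Quenched with EDTA, run on SDS-PAGE; band excised, alkylated in-gel with IAA (100 mM, 60 min), trypsin-digested. Ion-trap LC-MS/MS, reverse-phase column, ACN/water with 0.1% formic acid. Semiquantitative EIC of modified peptides against non-active-site IAA-capped peptide internal standard.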

recombinant rat Cal1cat (Cal1 catalytic domain) active site Cys, sequence (P97571 55-354 limits assumed): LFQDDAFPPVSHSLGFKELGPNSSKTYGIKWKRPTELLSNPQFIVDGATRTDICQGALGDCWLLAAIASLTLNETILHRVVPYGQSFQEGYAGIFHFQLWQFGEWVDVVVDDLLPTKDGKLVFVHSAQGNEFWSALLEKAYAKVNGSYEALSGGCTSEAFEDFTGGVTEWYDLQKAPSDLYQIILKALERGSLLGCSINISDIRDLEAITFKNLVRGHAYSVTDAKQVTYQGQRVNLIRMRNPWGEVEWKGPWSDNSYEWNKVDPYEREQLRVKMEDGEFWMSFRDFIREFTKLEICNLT

Structure (SMILES) | Calpain1 ki [1] [s⁻¹] | Papain ki (papain) [s⁻¹] | Competitive modification of Cal1cat active site [2] | Calpain1 rel (ki/Ki calculated relative to E-64) [1] | Relative selectivity for inhibition of Cal1 over papain (in words) [1] | Calpain1 ki/Ki [1] [×l0^−4 s^−1M^−1] | 10^2 × ki/Ki Cal1 / ki/Ki papain [1] | Papain rel (ki/Ki calculated relative to E-64) (papain) | Papain ki/Ki (papain) [×l0^−4s^−1M^−1]
CC(C)C[C@H](NC(=O)[C@H]1O[C@@H]1C(=O)O)C(=O)Nc1nc(-c2ccc(F)cc2)cs1 [22a, (2S,3S)-3-((S)-1-(4-(4-fluorophenyl)thiazol-2-ylamino)-4-methyl-1-oxopentan-2-ylcarbamoyl)oxirane-2-carboxylic acid] | 0.16 | 17.1 | relatively greater modification by 22a | – | – | – | – | – | –
O=C(NCc1cn(-c2ccc(F)cc2)nn1)[C@H](Cc1cscn1)NC(=O)[C@H]1O[C@@H]1C(=O)O [compound 36, (2S,3S)-3-((S)-1-((1-(4-fluorophenyl)-1H-1,2,3-triazol-4-yl)methylamino)-1-oxo-3-(thiazol-4-yl)propan-2-ylcarbamoyl)oxirane-2-carboxylic acid] | 0.10 | 12.7 | – | 1.1 | show Cal1 selectivity | 3.31±0.32 | 5.0 | 0.12 | 66.2 ±7.4
CC(C)C[C@H](NC(=O)[C@H]1O[C@@H]1C(=O)O)C(=O)NCCCCN=C(N)N [E-64, L-trans-epoxysuccinyl-leucylamido(4-guanidino)butane, reference compound] | 0.12 | 28.6 | – | – | – | 3.02±0.15 | 0.54 | – | 563 ± 52
O=C(Nc1nc(-c2ccc(F)cc2)cs1)[C@H](Cc1cscn1)NC(=O)[C@H]1O[C@@H]1C(=O)O [compound 31, 3-((S)-1-(4-(4-fluorophenyl)thiazol-2-ylamino)-1-oxo-3-(thiazol-4-yl)propan-2-ylcarbamoyl)oxirane-2-carboxylic acid] | 0.08 | 14.8 | – | 0.98 | show Cal1 selectivity | 2.96±0.14 | 1.06 | 0.50 | 279 ± 47
C#Cc1ccc(-c2csc(NC(=O)[C@H](Cc3cscn3)NC(=O)[C@H]3O[C@@H]3C(=O)O)n2)cc1 [compound 32, (2S,3S)-3-((S)-1-(4-(4-ethynylphenyl)thiazol-2-ylamino)-1-oxo-3-(thiazol-4-yl)propan-2-ylcarbamoyl)oxirane-2-carboxylic acid] | 0.14 | 21.6 | – | 1.3 | show Cal1 selectivity | 3.89±0.41 | 1.74 | 0.40 | 223 ± 2.4

From publication PMC3962784 (Journal of medicinal chemistry, 2013)
